Data: ChEMBL document CHEMBL4007417, “Target Elucidation by Cocrystal Structures of NADH-Ubiquinone Oxidoreductase of Plasmodium falciparum (PfNDH2) with Small Molecule To Eliminate Drug-Resistant Malaria” (J Med Chem, 2017)
Calls of active or inactive are those of the source. The calls are words filed in the database; no cut-off is given here.

Experiments:
Plasmodium yoelii [1] = test: Antimalarial activity against Plasmodium yoelii YM infected in BALB/c mouse assessed as time duration for parasite cure at 30 mg/kg, sc administered BID for 4 days starting at 96 hrs post infection, 8 hrs apart by Giemsa-staining based microscopic analysis; type: functional
Summary of the method: (§1)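 P. yoelii-infected mice, n=3 per group. Subcutaneous injection twice daily, 8 h apart, for 4 days starting at 96 h post infection. Growth inhibition read from blood smears at 24 h post treatment. Cure time taken as the minimum period to cure all mice in the group. DMSO controls included.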

Plasmodium falciparum [2] = test: Antimalarial activity against chloroquine/quinine/sulfadoxine-pyrimethamine/amodiaquine-resistant asexual blood stage Plasmodium falciparum Dd2 assessed as reduction in parasite recrudescence at 10 times EC50 for 72 hrs measured after 28 days post invasion by Giemsa staining-based light microscopic analysis; type: functional
Summary of the method: (§2)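 Parasite cultures exposed for 72 h to 10× EC50 of inhibitor. Drug then removed and cultures maintained for 28 days post treatment. Recrudescence monitored by microscopy.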

Plasmodium falciparum [3] = test: Antimalarial activity against quinine-resistant asexual blood stage Plasmodium falciparum C2A after 72 hrs by SYBR green-based fluorometric analysis; type: functional
Summary of the method: (§3)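 Mid-ring-stage cultures (~6-10 h post-invasion) at 1% parasitemia and 2% hematocrit, in triplicate. Twofold serial dilutions from a top concentration of 100 nM. Incubated 72 h at 37 °C under 5% CO2/5% O2/90% N2. Lysis buffer containing 5×SYBR Green I added, 20 min in the dark, fluorescence read at ex 485/em 538 nm. EC50 derived.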

Plasmodium yoelii [4] = test: Antimalarial activity against Plasmodium yoelii YM infected in BALB/c mouse assessed as mouse survival at 90 mg/kg, sc administered BID for 4 days starting at 96 hrs post infection, 8 hrs apart by Giemsa-staining based microscopic analysis; type: functional
Summary of the method: (§4)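 Mice inoculated with 1×106 P. yoelii parasites. Subcutaneous dosing for 4 days starting 96 h post infection, given once daily or twice daily 8 h apart. Parasitemia followed on Giemsa-stained blood smears. Survival recorded at 40 days post infection; groups of n=3. DMSO-only mice served as untreated controls.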

Plasmodium yoelii [5] = test: Antimalarial activity against Plasmodium yoelii YM infected in BALB/c mouse assessed as parasite growth inhibition at 10 mg/kg, sc administered QD for 4 days starting at 96 hrs post infection by Giemsa-staining based microscopic analysis; type: functional; conditions: read-out: GI
Summary of the method: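 P. yoelii-infected mice, n=3 per group. Subcutaneous injection once daily for 4 days starting at 96 h post infection. Parasitemia followed on blood-smear microscopy, with inhibition measured at 24 h post treatment. Cure time taken as the minimum period to cure all mice; survival recorded at 40 days. DMSO controls included.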

[6] = Inhibition of Plasmodium falciparum NDH2 N92R mutant expressed in Escherichia coli DH5alpha competent cells using NADH and ubiquinone-1 as substrate by spectrophotometric analysis
Summary of the method: (§5)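 Recombinant PfNDH2 point or double mutants assayed spectrophotometrically at 25 °C. Buffer: 50 mM MOPS pH 7.0, 150 mM NaCl, 1 mM EDTA, 0.01% Triton X-100. Substrates 50 µM NADH and 30 µM ubiquinone-1, with 0.5 nM enzyme and selected inhibitor concentrations.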

Plasmodium falciparum [7] = test: Antimalarial activity against multi drug-resistant asexual blood stage Plasmodium falciparum Fab9 after 72 hrs by SYBR green-based fluorometric analysis; type: functional; conditions: Fab9, 72 h; summary of the method: as §3
Plasmodium yoelii [8] = test: Antimalarial activity against Plasmodium yoelii YM infected in BALB/c mouse assessed as parasite growth inhibition at 5 mg/kg, sc administered QD for 4 days starting at 2 hrs post infection by Giemsa-staining based microscopic analysis; type: functional; conditions: read-out: GI
Summary of the method: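 P. yoelii-infected mice, n=3 per group. Subcutaneous injection once daily for 4 days starting at 2 h post infection. Growth inhibition determined at 24 h post treatment by blood-smear microscopy. Cure time taken as the minimum period to cure all mice in the group.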

Plasmodium yoelii [9] = test: Antimalarial activity against Plasmodium yoelii YM infected in BALB/c mouse assessed as parasite growth inhibition at 10 mg/kg, sc administered BID for 4 days starting at 96 hrs post infection, 8 hrs apart by Giemsa-staining based microscopic analysis; type: functional; conditions: read-out: GI; summary of the method: as §1
[10] = Inhibition of Plasmodium falciparum NDH2 N92R/S497R double mutant expressed in Escherichia coli DH5alpha competent cells using NADH and ubiquinone-1 as substrate by spectrophotometric analysis; summary of the method: as §5
Plasmodium yoelii [11] = test: Antimalarial activity against Plasmodium yoelii YM infected in BALB/c mouse assessed as mouse survival at 10 mg/kg, sc administered QD for 4 days starting at 96 hrs post infection by Giemsa-staining based microscopic analysis; type: functional; summary of the method: as §4
Plasmodium falciparum [12] = test: Synergistic antimalarial activity against Plasmodium falciparum in presence of chloroquine; type: functional
Summary of the method: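 In vitro drug interaction analyses with other antimalarials against P. falciparum. Experiments repeated three times; error bars s.e.m.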

Plasmodium yoelii [13] = test: Antimalarial activity against Plasmodium yoelii YM infected in BALB/c mouse assessed as time duration for parasite cure at 90 mg/kg, sc administered BID for 4 days starting at 96 hrs post infection, 8 hrs apart by Giemsa-staining based microscopic analysis; type: functional; summary of the method: as §1
Plasmodium falciparum [14] = test: Non-competitive inhibition of Plasmodium falciparum NDH2 expressed in Escherichia coli BL21 up to 50 nM by spectrophotometric analysis
Plasmodium falciparum [15] = test: Binding affinity to Plasmodium falciparum NDH2 expressed in Escherichia coli BL21 assessed as reduction in NADH Kd by SPR assay
[16] = Inhibition of Plasmodium falciparum wild type NDH2 expressed in Escherichia coli BL21 using NADH and ubiquinone-1 as substrate by spectrophotometric analysis
Summary of the method: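 Recombinant PfNDH2 activity measured spectrophotometrically at 25 °C. Buffer: 50 mM MOPS pH 7.0, 150 mM NaCl, 1 mM EDTA, 0.01% Triton X-100. Substrates 50 µM NADH and 30 µM ubiquinone-1, with 0.5 nM enzyme and selected inhibitor concentrations.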

Plasmodium falciparum [17] = test: Antimalarial activity against multi drug-resistant asexual blood stage Plasmodium falciparum D10 after 72 hrs by SYBR green-based fluorometric analysis; type: functional; conditions: D10, 72 h; summary of the method: as §3
[18] = Inhibition of Plasmodium falciparum NDH2 S497R mutant expressed in Escherichia coli DH5alpha competent cells using NADH and ubiquinone-1 as substrate by spectrophotometric analysis; summary of the method: as §5
Plasmodium yoelii [19] = test: Antimalarial activity against Plasmodium yoelii YM infected in BALB/c mouse assessed as parasite growth inhibition at 90 mg/kg, sc administered BID for 4 days starting at 96 hrs post infection, 8 hrs apart by Giemsa-staining based microscopic analysis; type: functional; conditions: read-out: GI; summary of the method: as §1
Plasmodium falciparum [20] = test: Antimalarial activity against dihydroartemisinin-resistant asexual blood stage Plasmodium falciparum 803 assessed as reduction in parasite recrudescence at 10 times EC50 for 72 hrs measured after 28 days post invasion by Giemsa staining-based light microscopic analysis; type: functional; summary of the method: as §2
Plasmodium yoelii [21] = test: Antimalarial activity against Plasmodium yoelii YM infected in BALB/c mouse assessed as mouse survival at 10 mg/kg, sc administered BID for 4 days starting at 96 hrs post infection, 8 hrs apart by Giemsa-staining based microscopic analysis; type: functional; summary of the method: as §4
Plasmodium yoelii [22] = test: Antimalarial activity against Plasmodium yoelii YM infected in BALB/c mouse assessed as time duration for parasite cure at 10 mg/kg, sc administered BID for 4 days starting at 96 hrs post infection, 8 hrs apart by Giemsa-staining based microscopic analysis; type: functional; summary of the method: as §1

With Cc1c(-c2ccc(Cc3ccc(OC(F)(F)F)cc3)cc2)[nH]c2cccc(F)c2c1=O the Time (Plasmodium yoelii [1]) was 4 days, the Activity (Plasmodium falciparum [2]) was “Active” and the EC50 (Plasmodium falciparum [3]) was 7.18 nM. The survival at 90 mg/kg (Plasmodium yoelii [4]) was 100%, the inhibition in vivo at 10 mg/kg (Plasmodium yoelii [5]) was 98.4% and the IC50 [6] was 16.7 nM. The EC50 (Plasmodium falciparum [7]) was 6.25 nM, the inhibition in vivo at 5 mg/kg (Plasmodium yoelii [8]) was 100% and the inhibition in vivo at 10 mg/kg (Plasmodium yoelii [9]) was 100%. The IC50 [10] was 123 nM, the survival at 10 mg/kg (Plasmodium yoelii [11]) was 100% and the “fractional inhibitory concentration index (FICI)” value (Plasmodium falciparum [12]) was 1.52. The Time (Plasmodium yoelii [13]) was 4 days, the inhibition (Plasmodium falciparum [14]) was “Active” and the fold change (FC) (Plasmodium falciparum [15]) was 7. For the same molecule, the IC50 [16] was 3.73 nM, the EC50 (Plasmodium falciparum [17]) was 9.18 nM and the IC50 [18] was 17.1 nM. For the same molecule, the inhibition in vivo at 90 mg/kg (Plasmodium yoelii [19]) was 100%, the Activity (Plasmodium falciparum [20]) was “Active” and the survival at 10 mg/kg (Plasmodium yoelii [21]) was 100%. For the same molecule, the Time (Plasmodium yoelii [22]) was 16 days.
